Assay results taken from ChEMBL document CHEMBL1155883, “5-Alkyl-6-benzyl-2-(2-oxo-2-phenylethylsulfanyl)pyrimidin-4(3H)-ones, a series of anti-HIV-1 agents of the dihydro-alkoxy-benzyl-oxopyrimidine family with peculiar structure-activity relationship profile” (J Med Chem, 2008).

How the values were obtained:
[1] = Selectivity index, ratio of CC50 for human MT4 cells to EC50 for HIV1 NL4-3; type: toxicity, cell-based; details: read-out: Ratio CC50/EC50
How it was run: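 Computed as CC50/EC50. CC50 comes from MTT viability of mock-infected MT-4 cells and EC50 from MTT protection of NL4-3-infected MT-4 cells, both read at day 5.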

[2] = tested on: Human immunodeficiency virus 1; experiment: Antiviral activity against HIV1 isolates with reverse transcriptase K103N mutation in human MT4 cells assessed as inhibition of virus-induced cytopathogenicity by MTT assay; type: functional, organism-based; details: Human immunodeficiency virus 1, MT4
How it was run: (§1)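 MT-4 lymphoid cells infected with HIV-1 carrying RT K103N, Y181C or Y188L, in the presence of different drug concentrations. Viable cells counted at day 5 postinfection by MTT colorimetric assay. EC50 is the concentration that inhibits 50% of the HIV-induced cytopathic effect.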

[3] = tested on: Human immunodeficiency virus type 1 reverse transcriptase (Human immunodeficiency virus 1), Q72547 [Y181I]
[4] = tested on: Human immunodeficiency virus 1; experiment: Resistance index, ratio of ID50 for reverse transcriptase L100I mutant to IC50 for wild-type HIV1 reverse transcriptase
How it was run: (§2)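 Recombinant wt and K103N, L100I or Y181I HIV-1 RT (>95% pure), 2-4 nM. RNA-dependent DNA polymerase assay on 0.5 µg poly(rA)/oligo(dT) 10:1 (0.3 µM 3'-OH ends) with 10 µM [3H]-dTTP and 8% final DMSO. Aliquots taken every 2 min. Inhibitor range 0.2-5× ID50, fitted to a noncompetitive model. Fold resistance is mutant ID50 divided by wt ID50.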

[5] = tested on: Human immunodeficiency virus 1; experiment: Resistance index, ratio of EC50 for drug-resistant HIV1 isolate with reverse transcriptase Y181C mutation to EC50 for wild type HIV1 NL4-3; type: functional
How it was run: (§3)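 Fold resistance is the EC50 against the K103N, Y181C or Y188L mutant strain divided by the EC50 against wt NL4-3. Each EC50 is from MT-4 cells infected in the presence of different drug concentrations, with viability read by MTT at day 5 postinfection.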

[6] = tested on: Human immunodeficiency virus type 1 reverse transcriptase (Human immunodeficiency virus 1), Q72547 [K103N]
[7] = tested on: Human immunodeficiency virus 1; experiment: Resistance index, ratio of EC50 for drug-resistant HIV1 isolate with reverse transcriptase K103N mutation to EC50 for wild type HIV1 NL4-3; type: functional; how it was run: as §3
[8] = tested on: Human immunodeficiency virus 1; experiment: Antiviral activity against HIV1 isolates with reverse transcriptase Y181C mutation in human MT4 cells assessed as inhibition of virus-induced cytopathogenicity by MTT assay; type: functional, organism-based; details: Human immunodeficiency virus 1, MT4; how it was run: as §1
[9] = target: Human immunodeficiency virus type 1 reverse transcriptase (Human immunodeficiency virus 1) (UniProt Q72547)
[10] = tested on: Human immunodeficiency virus 1; experiment: Antiviral activity against HIV1 NL4-3 in human MT4 cells assessed as inhibition of virus-induced cytopathogenicity by MTT assay; type: functional, organism-based; details: Human immunodeficiency virus 1, NL4-3, MT4
How it was run: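 MT-4 lymphoid cells infected with wild-type HIV-1 NL4-3 in the presence of a range of compound concentrations. Viable cells were counted by MTT colorimetric read-out at day 5 post-infection. EC50 is the concentration giving 50% protection from virus-induced cytopathic effect. Means ± SD from at least two or three experiments.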

[11] = tested on: Human immunodeficiency virus 1; experiment: Antiviral activity against HIV1 isolates with reverse transcriptase Y188L mutation in human MT4 cells assessed as inhibition of virus-induced cytopathogenicity by MTT assay; type: functional, organism-based; details: Human immunodeficiency virus 1, MT4; how it was run: as §1
[12] = tested on: Human immunodeficiency virus 1; experiment: Resistance index, ratio of ID50 for reverse transcriptase K103N mutant to IC50 for wild-type HIV1 sreverse transcriptase; how it was run: as §2
[13] = tested on: Human immunodeficiency virus 1; experiment: Resistance index, ratio of ID50 for reverse transcriptase Y181I mutant to IC50 for wild-type HIV1 reverse transcriptase; how it was run: as §2
[14] = tested on: Human immunodeficiency virus type 1 reverse transcriptase (Human immunodeficiency virus 1), Q72547 [L100I]
[15] = Cytotoxicity against human MT4 cells by MTT assay; type: cell-based
How it was run: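 Mock-infected MT-4 cells were exposed to a range of compound concentrations. Viability was read by MTT at day 5. CC50 is the concentration that kills 50% of uninfected cells. The top concentration was limited by compound precipitation in culture medium. Means ± SD from at least two or three experiments.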

| Compound | selectivity ratio [1] | EC50 [2] | ID50 [3] | Ratio [4] | Ratio EC50 [5] | ID50 [6] | Ratio EC50 [7] | EC50 [8] | ID50 [9] | EC50 [10] | EC50 [11] | Ratio [12] | Ratio [13] | ID50 [14] | CC50 [15] |
| --- | --- | --- | --- | --- | --- | --- | --- | --- | --- | --- | --- | --- | --- | --- | --- |
| Cc1c(Cc2c(F)cccc2Cl)nc(SCC(=O)c2ccccc2)[nH]c1=O | > 267 | 9.48 µM | 1.2 µM | 275 | 37 | 23 µM | 211 | 1.68 µM | 0.012 µM | 0.045 µM | > 12 µM | 1920 | 100 | 3.3 µM | > 12 µM |
| CCc1c(Cc2c(F)cccc2Cl)nc(SCC(=O)c2ccc(OC)cc2)[nH]c1=O | > 550 | 4.16 µM | > 40 µM | 414 | 42 | > 40 µM | 208 | 0.84 µM | 0.007 µM | 0.02 µM | > 11 µM | – | – | 2.9 µM | > 11 µM |
| Cc1c(Cc2c(F)cccc2F)nc(SCC(=O)c2ccc(F)cc2)[nH]c1=O | > 2480 | > 62 µM | 1.71 µM | 96 | 14 | 12 µM | – | 0.35 µM | 0.41 µM | 0.025 µM | > 62 µM | 29 | 4 | 39.2 µM | > 62 µM |
| O=C(CSc1nc(Cc2c(Cl)cccc2Cl)cc(=O)[nH]1)c1ccccc1 | > 7 | > 12 µM | 0.26 µM | 917 | – | 3.7 µM | – | > 12 µM | 0.012 µM | 1.78 µM | > 12 µM | 308 | 22 | 11 µM | > 12 µM |
| CCC(C)c1c(Cc2c(F)cccc2Cl)nc(SCC(=O)c2ccc(OC)cc2)[nH]c1=O (stereo unspecified) | > 6670 | > 40 µM | 7.9 µM | 3910 | – | 0.59 µM | – | > 40 µM | 0.007 µM | 0.006 µM | > 40 µM | 84 | 1130 | 27.4 µM | 40 µM |
| CC(C)c1c(Cc2c(F)cccc2F)nc(SCC(=O)c2ccccc2)[nH]c1=O | > 30000 | 4.46 µM | > 40 µM | 600 | 120 | 1.58 µM | 2230 | 0.24 µM | 0.008 µM | 0.002 µM | > 60 µM | 198 | – | 4.8 µM | > 60 µM |
| CCc1c(Cc2c(F)cccc2F)nc(SCC(=O)c2ccc(F)cc2)[nH]c1=O | > 3160 | 5.14 µM | 0.51 µM | 113 | 38 | 3.65 µM | 270 | 0.72 µM | 0.061 µM | 0.019 µM | > 60 µM | 60 | 8 | 6.9 µM | > 60 µM |
| CCc1c(Cc2c(Cl)cccc2Cl)nc(SCC(=O)c2ccc(OC)cc2)[nH]c1=O | > 16 | > 54 µM | 0.14 µM | 105 | 7 | 0.48 µM | – | 24.1 µM | 0.023 µM | 3.3 µM | > 54 µM | 21 | 6 | 2.42 µM | > 54 µM |
| Cc1c(Cc2c(F)cccc2Cl)nc(SCC(=O)c2ccc(F)cc2)[nH]c1=O | > 29500 | 8.72 µM | 0.7 µM | 49 | 140 | 5.35 µM | 4360 | 0.28 µM | 0.18 µM | 0.002 µM | > 59 µM | 30 | 4 | 8.8 µM | > 59 µM |
